In ChEMBL document CHEMBL5724801, “EUbOPEN Chemogenomics Library - Multiplex” (2024):
Values joined by “and” are separate entries in the source; they are usually repeats but may differ in a detail not shown here. Equal entries are not always repeated.

Test system: U2OS
Assay: Multiplex assay against U2OS
Assay type: toxicity, cell-based
Conditions: human
In short: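 Values for tubulin, mitochondrial-mass and membrane-permeability phenotypes are per cents of cells with healthy nuclei. These cells were identified by CellPathfinder machine-learning gating of live cells that had been stained at seeding with Hoechst33342, BioTracker Green Microtubule Cytoskeleton Dye, MitoTracker Red and Annexin V Alexa Fluor 680 and imaged on a CQ1 microscope at 37°C and 5% CO2 after compound addition. The gating first set Hoechst high-intensity objects apart from normal cells, then split normal cells into healthy, pyknosed or fragmented nuclei, and pyknosed cells into mitotic or apoptotic.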

[1] = 12 h, 1 µM, compound concentration 1 uM
[2] = 12 h, 10 µM, compound concentration 10 uM
[3] = 24 h, 1 µM, compound concentration 1 uM
[4] = 24 h, 10 µM, compound concentration 10 uM
[5] = 48 h, 1 µM, compound concentration 1 uM
[6] = 48 h, 10 µM, compound concentration 10 uM

Cc1cc(NC(=O)c2cccc(NC(=O)/C=C/CN(C)C)c2)ccc1Nc1nccc(-c2cccnc2)n1
Population Apoptotic (%) [1]: 27.59% and 30.56% | Population Fragmented Nuclei (%) [1]: 1.96% and 1.23% | Population Healthy Nuclei (%) [1]: 90.93% and 76.69% | Population Hoechst High Intensity Objects (%) [1]: 0% | Population Membrane Permeable-Phenotype (%) [1]: 0.54% and 4% | Population Mitochondria Different-Phenotype (%) [1]: 0% and 11.2% | Population Mitotic Cells (%) [1]: 72.41% and 69.44% | Population Normal (%) [1]: 100% | Population Tubulin-Different-Phenotype (%) [1]: 1.35% and 1.6% | Total Cell Count [1]: 408 and 163 | Population Apoptotic (%) [2]: 30.59% and 26% | Population Fragmented Nuclei (%) [2]: 2.2% and 3.08% | Population Healthy Nuclei (%) [2]: 71.07% and 58.46% | Population Hoechst High Intensity Objects (%) [2]: 0% | Population Membrane Permeable-Phenotype (%) [2]: 61.06% and 84.21% | Population Mitotic Cells (%) [2]: 69.41% and 74% | Population Normal (%) [2]: 100% | Population Pyknosed Nuclei (%) [2]: 26.73% and 38.46% | Population Tubulin-Different-Phenotype (%) [2]: 71.68% and 55.26% | Total Cell Count [2]: 318 and 130 | Population Apoptotic (%) [3]: 35.71% and 38.71% | Population Fragmented Nuclei (%) [3]: 1.26% and 5.24% | Population Healthy Nuclei (%) [3]: 91.2% and 80% | Population Hoechst High Intensity Objects (%) [3]: 0% | Population Membrane Permeable-Phenotype (%) [3]: 0.79% and 4.17% | Population Mitotic Cells (%) [3]: 64.29% and 61.29% | Population Normal (%) [3]: 100% | Population Pyknosed Nuclei (%) [3]: 7.54% and 14.76% | Population Tubulin-Different-Phenotype (%) [3]: 0.79% and 1.19% | Total Cell Count [3]: 557 and 210 | Population Apoptotic (%) [4]: 56.85% and 76.53% | Population Fragmented Nuclei (%) [4]: 2.51% and 3.51% | Population Hoechst High Intensity Objects (%) [4]: 0.31% and 0% | Population Membrane Permeable-Phenotype (%) [4]: 25.44% and 41.67% | Population Mitochondria Different-Phenotype (%) [4]: 21.93% and 41.67% | Population Mitotic Cells (%) [4]: 43.15% and 23.47% | Population Normal (%) [4]: 99.69% and 100% | Population Pyknosed Nuclei (%) [4]: 61.76% and 85.96% | Population Tubulin-Different-Phenotype (%) [4]: 54.39% and 58.33% | Total Cell Count [4]: 320 and 114 | Population Apoptotic (%) [5]: 41.94% and 59.02% | Population Fragmented Nuclei (%) [5]: 4.41% and 6.54% | Population Healthy Nuclei (%) [5]: 86.07% and 73.53% | Population Hoechst High Intensity Objects (%) [5]: 0% and 0.33% | Population Membrane Permeable-Phenotype (%) [5]: 0.6% and 3.11% | Population Mitochondria Different-Phenotype (%) [5]: 0% and 7.56% | Population Mitotic Cells (%) [5]: 58.06% and 40.98% | Population Normal (%) [5]: 100% and 99.67% | Population Pyknosed Nuclei (%) [5]: 9.53% and 19.93% | Population Tubulin-Different-Phenotype (%) [5]: 1.67% and 0.89% | Population Apoptotic (%) [6]: 92.36% and 96.04% | Population Fragmented Nuclei (%) [6]: 3.57% and 4% | Population Healthy Nuclei (%) [6]: 7.14% and 15.2% | Population Hoechst High Intensity Objects (%) [6]: 0% | Population Mitotic Cells (%) [6]: 7.64% and 3.96% | Population Normal (%) [6]: 100% | Population Pyknosed Nuclei (%) [6]: 89.29% and 80.8% | Total Cell Count [6]: 308 and 125

COc1ccccc1N1CCN(CCCCNC(=O)c2ccc3ccccc3c2)CC1.Cl
Population Apoptotic (%) [1]: 68% and 42% | Population Fragmented Nuclei (%) [1]: 18% and 17% | Population Healthy Nuclei (%) [1]: 69% and 75% | Population Mitochondria Different-Phenotype (%) [1]: 8% and 15% | Population Mitotic Cells (%) [1]: 31% and 57% | Population Normal (%) [1]: 95% and 97% | Total Cell Count [1]: 243 and 99 | Population Apoptotic (%) [2]: 78% and 65% | Population Fragmented Nuclei (%) [2]: 30% and 17% | Population Healthy Nuclei (%) [2]: 39% and 51% | Population Mitochondria Different-Phenotype (%) [2]: 80% and 94% | Population Mitotic Cells (%) [2]: 21% and 34% | Population Normal (%) [2]: 91% and 93% | Population Pyknosed Nuclei (%) [2]: 30% | Total Cell Count [2]: 222 and 111 | Population Apoptotic (%) [3]: 78% and 80% | Population Fragmented Nuclei (%) [3]: 18% and 21% | Population Healthy Nuclei (%) [3]: 68% | Population Mitochondria Different-Phenotype (%) [3]: 9% and 11% | Population Mitotic Cells (%) [3]: 21% and 20% | Population Normal (%) [3]: 96% and 98% | Population Pyknosed Nuclei (%) [3]: 9% | Total Cell Count [3]: 262 and 103 | Population Apoptotic (%) [4]: 90% and 100% | Population Fragmented Nuclei (%) [4]: 35% and 19% | Population Healthy Nuclei (%) [4]: 32% and 61% | Population Mitochondria Different-Phenotype (%) [4]: 78% and 93% | Population Mitotic Cells (%) [4]: 10% and 0% | Population Normal (%) [4]: 93% | Population Pyknosed Nuclei (%) [4]: 31% | Total Cell Count [4]: 234 and 125 | Population Apoptotic (%) [5]: 72% and 88% | Population Fragmented Nuclei (%) [5]: 19% and 17% | Population Healthy Nuclei (%) [5]: 71% and 64% | Population Mitochondria Different-Phenotype (%) [5]: 3% | Population Mitotic Cells (%) [5]: 27% and 12% | Population Normal (%) [5]: 95% and 96% | Population Pyknosed Nuclei (%) [5]: 9% | Total Cell Count [5]: 362 and 144 | Population Apoptotic (%) [6]: 93% and 86% | Population Fragmented Nuclei (%) [6]: 38% and 23% | Population Healthy Nuclei (%) [6]: 27% and 37% | Population Mitochondria Different-Phenotype (%) [6]: 69% and 77% | Population Mitotic Cells (%) [6]: 6% and 13% | Population Normal (%) [6]: 91% and 87% | Population Pyknosed Nuclei (%) [6]: 34% and 39% | Total Cell Count [6]: 256 and 111
